Experimental data reported in ChEMBL document CHEMBL1143779, “Antiviral 2,5-disubstituted imidazo[4,5-c]pyridines: from anti-pestivirus to anti-hepatitis C virus activity” (Bioorg Med Chem Lett, 2007).
pEC50: −log10 of the molar value. Calls of active or inactive are those of the source. The rule behind the calls is not given here.

Tests used:
[1] = system: Bovine viral diarrhea virus 1; assay: Antiviral activity against BVDV in MDBK cells assessed as reduction of virus-induced cytopathic effect; format: functional, organism-based; conditions: Bovine viral diarrhea virus isolates and strains
[2] = Cytotoxicity against MDBK cells; format: cell-based, Bos taurus; conditions: cattle
Procedure, shortened: (§1)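 MDBK or Huh 5-2 cells seeded at 5 · 10³ cells/well in MEM-FCS; serial compound dilutions added 24 h later. Read-out OD490 nm, expressed as OD treated/OD untreated control.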

[3] = (§2) Selectivity index, ratio of CC50 for MDBK cells to EC50 for BVDV; format: functional
[4] = system: Hepatitis C virus; assay: Antiviral activity against HCV in Huh 5-2 cells assessed as […]; format: functional, organism-based, Hepacivirus hominis
Procedure, shortened: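 Huh 5-2 cells were seeded at 5×10³/well in complete DMEM with G418. After 24 h at 37 °C (5% CO₂), the medium was replaced with threefold serial compound dilutions in DMEM without G418 and incubated for 4 days. Values are means of 4–6 independent experiments.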

[5] = Cytotoxicity against Huh 5-2 cells; format: cell-based; conditions: human; procedure, shortened: as §1
[6] = Selectivity index, ratio of CC50 for Huh 5-2 cells to EC50 for HCV; format: functional
[7] = system: MDBK; assay: as §2; format: functional

SMILES | pEC50 [1] | CC50 [2] [µM] | Ratio CC50/EC50 [3] | pEC50 [4] | CC50 [5] [µM] | Ratio CC50/EC50 [6] | Activity [7] | Activity [6]
FC(F)(F)c1cccc(-c2nc3ccn(Cc4ccc(Br)cc4)cc-3n2)c1 | 6.30 | > 33 | >72 | 4.64 | > 116 | >5 |  | 
Brc1ccc(Cn2ccc3nc(-c4cc(Br)cc(Br)c4)nc-3c2)cc1 | < 4.48 | > 33 |  | < 4.02 | > 96 |  | inactive | inactive
CCc1nc2ccn(Cc3ccc(Br)cc3)cc-2n1 | 6.42 | > 33 | >87 | < 4.04 | 92 |  |  | inactive
Fc1cccc(-c2nc3ccn(Cc4ccc(Br)cc4)cc-3n2)c1 | 7.40 | > 33 | >825 | < 4.36 | 44 |  |  | inactive
Fc1ccccc1-c1nc2ccn(Cc3ccc(I)cc3)cc-2n1 | 7.15 | > 33 | >478 | 6.10 | 58 | 74 |  | 
COc1cccc(-c2nc3ccn(Cc4ccc(Br)cc4)cc-3n2)c1 | 7.30 | > 33 | >660 | 4.74 | 28 | 2 |  | 
Clc1ccccc1-c1nc2ccn(Cc3ccc(Br)cc3)cc-2n1 | 6.48 | > 33 | >100 | 4.60 | 43 | 2 |  | 
Brc1ccc(Cn2ccc3nc(-c4ccc5ccccc5c4)nc-3c2)cc1 | 7.52 | 7 | 259 | 5.24 | 9.7 | 2 |  | 
Clc1ccc(-c2nc3ccn(Cc4ccc(Br)cc4)cc-3n2)cc1 | 6.15 | > 33 | >47 | 4.89 | 17 |  |  | inactive
CN(C)c1cccc(-c2nc3ccn(Cc4ccc(Br)cc4)cc-3n2)c1 | 6.85 | 24 | 171 | < 4.10 | 79 |  |  | inactive
Cc1ccccc1-c1nc2ccn(Cc3ccc(Br)cc3)cc-2n1 | 7.21 | > 33 | >541 | 4.62 | 21 |  |  | inactive
Brc1ccc(Cn2ccc3nc(CCc4ccccc4)nc-3c2)cc1 | < 4.80 | 16 |  | 5.60 | 7.6 | 3 | inactive | 
Clc1cccc(-c2nc3ccn(Cc4ccc(Br)cc4)cc-3n2)c1 | 6.82 | > 33 | >220 | 4.08 | > 125 | >2 |  | 
Brc1ccc(Cn2ccc3nc(-c4cccc5ccccc45)nc-3c2)cc1 | 6.52 | 23 | 77 | 5.01 | 12 |  |  | inactive
Brc1ccc(Cn2ccc3nc(-c4ccc(Br)s4)nc-3c2)cc1 | 6.22 | > 33 | >55 | < 4.74 | 18 |  |  | inactive
Brc1ccc(Cn2ccc3nc(-c4cccc(Br)c4)nc-3c2)cc1 | 6.96 | > 33 | >300 | < 3.95 | > 113 |  |  | inactive
Fc1ccc(-c2nc3ccn(Cc4ccc(Br)cc4)cc-3n2)cc1 | 6.77 | > 33 | >194 | 4.51 | 37 |  |  | inactive

SMILES | pEC50 [1] | CC50 [2] [µM] | Ratio CC50/EC50 [3] | pEC50 [4] | CC50 [5] [µM] | Ratio CC50/EC50 [6] | Activity [7] | Activity [6]
Cc1ccc(-c2nc3ccn(Cc4ccc(Br)cc4)cc-3n2)cc1 | 6.40 | 21 | 53 | 5.09 | 13 | 2 |  | 
Brc1ccc(Cn2ccc3nc(Cc4ccccc4)nc-3c2)cc1 | < 4.48 | > 33 |  | 4.10 | > 132 | >2 | inactive | 
Brc1ccc(Cn2ccc3nc(-c4cccc(I)c4)nc-3c2)cc1 | 7.15 | > 33 | >83 | 5.24 | 12 | 2 |  | 
Brc1ccc(Cn2ccc3nc(-c4cccs4)nc-3c2)cc1 | 7.40 | > 33 | >825 | < 4.46 | 35 |  |  | inactive
Brc1ccc(Cn2ccc3nc(COc4ccccc4)nc-3c2)cc1 | < 5.10 | > 33 |  | 4.60 | 35 | 1.5 |  | 
Brc1ccc(Cn2ccc3nc(/C=C/c4ccccc4)nc-3c2)cc1 | 6.80 | 14 | 88 | 5.77 | 2.5 | >2 |  | 
Brc1ccc(Cn2ccc3nc(CCCc4ccccc4)nc-3c2)cc1 | 5.52 | 22 | 8 | 5.13 | 12 | 2 |  | 
Brc1ccc(Cn2ccc3nc(-c4ccccc4Br)nc-3c2)cc1 | 6.30 | > 33 | >66 | 4.68 | 36 | 2 |  | 
Brc1ccc(Cn2ccc3nc(-c4cccnc4)nc-3c2)cc1 | 6.80 | > 33 | >206 | 3.96 | 126 |  |  | inactive
Brc1ccc(Cn2ccc3nc(-c4ccccn4)nc-3c2)cc1 | 7.00 | 10 | 96 | 6.46 | 5.2 | 15 |  | 
Fc1ccccc1-c1nc2ccn(Cc3ccc(Cl)cc3)cc-2n1 | 6.96 | > 33 | >300 | 4.36 | 68 | 1.5 |  | 
Brc1ccc(Cn2ccc3nc(-c4ccccc4)nc-3c2)cc1 |  |  |  | < 4.42 | 38 |  |  | inactive
Brc1ccc(Cn2ccc3nc(CCCCc4ccccc4)nc-3c2)cc1 | < 5.30 | 5 |  | < 5.66 | 2.2 |  | inactive | inactive
Cc1cccc(-c2nc3ccn(Cc4ccc(Br)cc4)cc-3n2)c1 | 7.22 | 23 | 372 | < 4.96 | 11 |  |  | inactive
Brc1ccc(Cn2ccc3nc(-c4ccncc4)nc-3c2)cc1 | 6.33 | > 33 | >70 | 4.85 | 38 | 3 |  | 
Brc1ccc(Cn2ccc3nc(CSc4ccccc4)nc-3c2)cc1 | < 4.60 | 25 |  | 5.31 | 9.7 | 2 | inactive | 
